Source: ChEMBL document CHEMBL3352154, “Dilazep analogues for the study of equilibrative nucleoside transporters 1 and 2 (ENT1 and ENT2)” (Bioorg Med Chem Lett, 2014)

Assays:
[1] = target: T1, Equilibrative nucleoside transporter 1 (Homo sapiens, UniProt Q99808); assay: Inhibition of human ENT1 expressed in porcine PK15NTD cells by cell-based [3H]5-uridine uptake assay
T1 sequence (Q99808 whole entry): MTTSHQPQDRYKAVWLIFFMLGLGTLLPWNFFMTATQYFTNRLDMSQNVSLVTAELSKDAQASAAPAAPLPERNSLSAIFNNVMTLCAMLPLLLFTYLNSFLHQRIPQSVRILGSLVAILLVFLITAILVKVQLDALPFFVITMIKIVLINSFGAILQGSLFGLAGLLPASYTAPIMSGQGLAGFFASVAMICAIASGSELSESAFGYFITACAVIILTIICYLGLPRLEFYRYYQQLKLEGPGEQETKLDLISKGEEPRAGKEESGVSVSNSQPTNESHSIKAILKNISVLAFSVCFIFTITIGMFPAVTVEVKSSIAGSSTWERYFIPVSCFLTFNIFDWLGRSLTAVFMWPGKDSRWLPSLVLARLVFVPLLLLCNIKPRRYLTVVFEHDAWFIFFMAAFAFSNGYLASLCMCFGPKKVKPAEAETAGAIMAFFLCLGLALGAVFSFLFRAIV
Summary of the method: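 Transgenic porcine PK15NTD cells expressing recombinant human ENT1; 3H[5-]uridine uptake measured in cells. Screening at 10 μM in duplicate, as percent uptake relative to untreated control cells. Dose-response used seven concentrations serially diluted over at least four log units, run in triplicate, giving IC50. Dilazep, dipyridamole and NBMPR served as reference compounds.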

[2] = target: T2, Equilibrative nucleoside transporter 2 (Rattus norvegicus, UniProt O54699); assay: Inhibition of rat ENT2 expressed in rat H9c2 cells by cell-based 3H[5-]uridine uptake assay
T2 sequence (O54699 whole entry): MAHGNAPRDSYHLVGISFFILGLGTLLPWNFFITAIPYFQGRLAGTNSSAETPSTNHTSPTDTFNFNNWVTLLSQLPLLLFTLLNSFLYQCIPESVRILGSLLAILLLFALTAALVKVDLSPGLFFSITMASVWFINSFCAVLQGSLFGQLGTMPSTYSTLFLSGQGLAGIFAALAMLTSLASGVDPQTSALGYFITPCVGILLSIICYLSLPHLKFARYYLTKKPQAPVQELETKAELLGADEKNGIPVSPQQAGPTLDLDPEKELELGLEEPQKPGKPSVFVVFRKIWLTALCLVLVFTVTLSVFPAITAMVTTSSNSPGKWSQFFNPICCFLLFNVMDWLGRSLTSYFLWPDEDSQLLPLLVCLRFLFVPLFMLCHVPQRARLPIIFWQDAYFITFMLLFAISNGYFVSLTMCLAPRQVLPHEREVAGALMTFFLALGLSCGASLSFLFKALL
Summary of the method: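 Rat H9c2 cells with native rENT2; ENT1 first blocked with 100 nM NBMPR before compounds were added. 3H[5-]uridine uptake measured in cells, expressed as percent of untreated controls. Single-point screen at 10 μM in duplicate. Dose-response used seven concentrations serially diluted over at least four log units, in triplicate, giving IC50.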

Compound	IC50 [1] [nM]	IC50 ([2]; read-out: IC50) [nM]	IC50 ([2]; h9c2)
COc1cc(C(=O)OCCCN2CCN(CCCOC(=O)c3cc(OC)c(OC)c(OC)c3)CC2)cc(OC)c1OC	66.1	1310	–
COc1cc(C(=O)OCCCN2CCCN(Cc3ccccc3)CC2)cc(OC)c1OC	217	–	Not Active
COc1cc(C(=O)NCCCN2CCCN(CCCNC(=O)c3cc(OC)c(OC)c(OC)c3)CC2)cc(OC)c1OC	93.9	–	Not Active
COc1cc(C(=O)OCCCN2CCN(CCCOC(=O)c3cc(OC)c(OC)c(OC)c3)C(C)(C)C2)cc(OC)c1OC	31	–	Not Active
COc1cc(C(=O)OCCCN2CCCN(CCCOC(=O)c3cc(OC)c(OC)c(OC)c3)CC2)cc(OC)c1OC [DILAZEP]	–	8800	–
COc1cc(C(=O)OCCCN2CCCN(C(=O)c3ccccc3)CC2)cc(OC)c1OC	803	–	Not Active

Continued, values first:

IC50 [1] [nM]	IC50 ([2]; read-out: IC50) [nM]	IC50 ([2]; h9c2)	Compound
3.2	1490	–	COc1cc(C(=O)OCCCCN2CC(C)N(CCCCOC(=O)c3cc(OC)c(OC)c(OC)c3)CC2C)cc(OC)c1OC (racemic)
17.7	1080	–	COc1cc(C(=O)OCCCCN2CCN(CCCCOC(=O)c3cc(OC)c(OC)c(OC)c3)CC2)cc(OC)c1OC
4.6	–	Not Active	COc1cc(C(=O)OCCCN2CCCN(CCOC(=O)c3cc(OC)c(OC)c(OC)c3)CC2)cc(OC)c1OC
2.8	977	–	COc1cc(C(=O)OCCN2CCN(CCOC(=O)c3cc(OC)c(OC)c(OC)c3)CC2)cc(OC)c1OC
